Activity calls are given as the source filed them. The calls are words filed in the database; no cut-off is given here.
Columns and labels:
[1] = Cytotoxicity against Wistar rat splenocytes assessed as reduction in cell viability at 10^-5 to 10^-1 mM after 24 hrs by MTT assay; assay type: tissue-based; conditions: splenocyte, dose 0.00001-0.1 mM
Procedure, shortened: (§1)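 Freshly isolated primary rat spleen lymphocytes and peritoneal macrophages, cultured separately. Read-out is MTT metabolism, taken as mitochondrial reductase activity. Values are mean percentages with SD, relative to RPMI-treated control cells.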

[2] = Cytotoxicity against Wistar rat splenocytes assessed as lysosomal activity at 10^-5 to 10^-1 mM after 24 hrs by neutral red dye-based assay; assay type: tissue-based; conditions: splenocyte, dose 0.00001-0.1 mM
Procedure, shortened: (§2)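 Freshly isolated primary rat splenocytes and peritoneal macrophages. Read-out is neutral red accumulation, taken as lysosomal function. Results are compared with RPMI-treated control cells.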

Peritoneal macrophage [3] = experiment: Inhibition of MPO in Wistar rat peritoneal macrophages assessed as oxidation of 1,2-diaminobenzene at 10^-5 to 10^-1 mM; assay type: tissue-based; conditions: dose mM 0.00001-0.1, time 24.0 hrs
Peritoneal macrophage [4] = experiment: Cytotoxicity against Wistar rat peritoneal macrophages assessed as reduction in cell viability at 10^-5 to 10^-1 mM after 24 hrs by MTT assay; assay type: cell-based; conditions: dose 0.00001-0.1 mM; procedure, shortened: as §1
Peritoneal macrophage [5] = experiment: Cytotoxicity against Wistar rat peritoneal macrophages assessed as assessed as lysosomal activity at 10^-5 to 10^-1 mM after 24 hrs by neutral red dye-based assay; assay type: cell-based; conditions: dose 0.00001-0.1 mM; procedure, shortened: as §2
Peritoneal macrophage [6] = experiment: Cytotoxicity against Wistar rat peritoneal macrophages assessed as lysosomal activity at 10 to 100 uM after 24 hrs by neutral red dye-based assay; assay type: cell-based; conditions: dose 10-100 µM; procedure, shortened: as §2
[7] = Cytotoxicity against Wistar rat splenocytes assessed as lysosomal activity at 100 uM after 24 hrs by neutral red dye-based assay; assay type: tissue-based; conditions: splenocyte; procedure, shortened: as §2
Peritoneal macrophage [8] = experiment: Cytotoxicity against Wistar rat peritoneal macrophages assessed as lysosomal activity at 100 uM after 24 hrs by neutral red dye-based assay; assay type: cell-based; procedure, shortened: as §2
[9] = Cytotoxicity against Wistar rat splenocytes assessed as reduction in cell viability at 100 uM after 24 hrs by MTT assay; assay type: tissue-based; conditions: splenocyte; procedure, shortened: as §1
Peritoneal macrophage [10] = experiment: Cytotoxicity against Wistar rat peritoneal macrophages assessed as reduction in cell viability at 100 uM after 24 hrs by MTT assay; assay type: cell-based; procedure, shortened: as §1

SMILES | Activity [1] | Activity [2] | inhibition (Peritoneal macrophage [3]) | Activity (Peritoneal macrophage [4]) | Activity (Peritoneal macrophage [5]) | Activity (Peritoneal macrophage [6]) | Activity [7] | Activity (Peritoneal macrophage [8]) | Activity [9] | Activity (Peritoneal macrophage [10])
CC/C=C/C=C/C=C/C=C\CCCCOC(=O)[C@H](O)C(C)C | Non-Toxic | Non-Toxic | Active | Non-Toxic | Non-Toxic | – | – | – | – | –
COc1ccc(C[C@H]2COC(=O)[C@@H]2Cc2ccc(OC)c(OC)c2)cc1OC | – | – | – | – | – | Non-Toxic | Non-Toxic | – | – | –
CC/C=C/C=C/C=C/C=C/[C@@H]1CCC(=O)O1 | – | – | Active | – | – | – | Toxic | Toxic | Toxic | Toxic
CC/C=C/C=C/C=C/C=C\CCCCOC(=O)[C@H](OC(C)=O)C(C)C | Non-Toxic | Non-Toxic | – | Non-Toxic | Non-Toxic | – | – | – | – | –

From ChEMBL document CHEMBL4665848, “Constituents of Bupleurum praealtum and Bupleurum veronense with Potential Immunomodulatory Activity” (J Nat Prod, 2020)
